ChEMBL document CHEMBL3779792, “Anti-proliferative evaluation of monoterpene derivatives against leukemia” (Eur J Med Chem, 2016)
Activity calls are given as the source filed them. The calls are words filed in the database; no cut-off is given here.

Assays:
Jurkat = experiment: Cytotoxicity against human Jurkat cells after 72 hrs by Cell-Titer Glo assay; type: functional, cell-based
[1] = target: T1, c-Jun N-terminal kinase, JNK (Homo sapiens) (UniProt P45983+P53779+P45984); experiment: Induction of JNK phosphorylation in human NALM6 cells at 4.5 uM after 3 to 12 hrs by immunoblot analysis; type: cell-based; conditions: NALM-6
In short: (§1)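 Immunoblot of phospho-JNK and total JNK after 3, 6, 12 and 24 hr treatment at 8.0 µM (SEM) or 4.5 µM (Nalm06), with DMSO and an analog at 20 µM as negative controls. Quantified as the phospho/total JNK ratio normalized to DMSO (set to 1.0).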

SEM cells [2] = experiment: Induction of apoptosis in human SEM cells assessed as early apoptotic cells at 8 uM measured after 24 hrs by annexin V-propidium iodide staining based flow cytometric analysis (reference value: 85.3%); type: functional
In short: (§2)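 SEM and Nalm06 cells were treated for 24 hr, then stained with fluorochrome-labeled Annexin V and propidium iodide for flow cytometry. Quadrants were scored as viable, early apoptotic, late apoptotic (Q2) and necrotic. DMSO was the negative control and 1 µM staurosporine the positive control. Representative of 3 independent experiments.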

SEM cells [3] = experiment: Induction of apoptosis in human SEM cells assessed as cleaved PARP levels at 8 uM after 3, 6 and 12 hrs by immunoblot analysis; type: functional, cell-based
In short: (§3)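 Immunoblots for activated caspase-3, activated caspase-7, and cleaved and uncleaved PARP. Cells were treated for 3, 6, 12 and 24 hr at 8.0 µM (SEM) or 4.5 µM (Nalm06). Negative controls were DMSO vehicle and an analog at 20 µM.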

NALM-6 [4] = experiment: Induction of apoptosis in human NALM6 cells assessed as early apoptotic cells at 8.5 uM measured after 24 hrs by annexin V-propidium iodide staining based flow cytometric analysis (reference value: 91.5%); type: functional; in short: as §2
SEM cells [5] = experiment: Effect on cell cycle in human SEM cells assessed as accumulation at S phase at 8.5 uM after 24 hrs by propidium iodide staining based flow cytometry analysis (reference value: 46.62%); type: functional
[6] = Cytotoxicity against human NALM6 cells after 72 hrs by Cell-Titer Glo assay; type: functional, cell-based; conditions: NALM-6, 72 h
SEM cells [7] = experiment: Induction of apoptosis in human SEM cells assessed as activated caspase7 levels at 8 uM after 6 and 12 hrs by immunoblot analysis; type: functional, cell-based; in short: as §3
SEM cells [8] = experiment: Induction of apoptosis in human SEM cells assessed as uncleaved PARP levels at 8 uM after 3 to 12 hrs by immunoblot analysis; type: functional, cell-based; in short: as §3
SEM cells [9] = experiment: Induction of apoptosis in human SEM cells assessed as viable cells at 8 uM measured after 24 hrs by annexin V-propidium iodide staining based flow cytometric analysis (reference value: 1.5%); type: functional; conditions: read-out: Activity; in short: as §2
NALM-6 [10] = experiment: Induction of apoptosis in human NALM6 cells assessed as late apoptotic cells at 8.5 uM measured after 24 hrs by annexin V-propidium iodide staining based flow cytometric analysis (reference value: 4.3%); type: functional; in short: as §2
NALM-6 [11] = experiment: Induction of apoptosis in human NALM6 cells assessed as cleaved PARP level at 4.5 uM measured from 3 to 6 hrs by immunoblot analysis; type: functional, cell-based; in short: as §3
SEM cells [12] = experiment: Induction of apoptosis in human SEM cells assessed as necrotic cells at 8 uM measured after 24 hrs by annexin V-propidium iodide staining based flow cytometric analysis (reference value: 0.0%); type: functional; in short: as §2
HepG2 = experiment: Cytotoxicity against human HepG2 cells after 72 hrs by Cell-Titer Glo assay; type: functional, cell-based; conditions: HepG2, 72 h
SEM cells [13] = experiment: Effect on cell cycle arrest in human SEM cells assessed as accumulation at G2/M phase at 8.0 uM after 24 hrs by propidium iodide staining based flow cytometry analysis (reference value: 7.63%)
NALM-6 [14] = experiment: Induction of apoptosis in human NALM6 cells assessed as activated caspase3 level at 4.5 uM after 12 hrs by immunoblot analysis; type: functional, cell-based; in short: as §3
Raji = experiment: Cytotoxicity against human Raji cells after 72 hrs by Cell-Titer Glo assay; type: functional, cell-based
NALM-6 [15] = experiment: Induction of apoptosis in human NALM6 cells assessed as cleaved PARP level at 4.5 uM measured after 12 hrs by immunoblot analysis; type: functional, cell-based; in short: as §3
[16] = Cytotoxicity against human SEM cells after 72 hrs by Cell-Titer Glo assay; type: functional, cell-based
BJ = experiment: Cytotoxicity against human BJ cells after 72 hrs by Cell-Titer Glo assay; type: cell-based
NALM-6 [17] = experiment: Induction of apoptosis in human NALM6 cells assessed as necrotic cells at 8.5 uM measured after 24 hrs by annexin V-propidium iodide staining based flow cytometric analysis (reference value: 0.0%); type: functional; in short: as §2
SEM cells [18] = experiment: Induction of apoptosis in human SEM cells assessed as late apoptotic cells at 8 uM measured after 24 hrs by annexin V-propidium iodide staining based flow cytometric analysis (reference value: 7.2%); type: functional; in short: as §2
SEM cells [19] = experiment: Induction of apoptosis in human SEM cells assessed as activated caspase7 levels at 8.0 uM after 6 and 12 hrs by immunoblot analysis
SEM cells [20] = experiment: Induction of apoptosis in human SEM cells assessed as activated caspase3 levels at 8 uM after 6 hrs by immunoblot analysis; type: functional, cell-based; in short: as §3
HEK293 = experiment: Cytotoxicity against HEK293 cells after 72 hrs by Cell-Titer Glo assay; type: cell-based; conditions: Homo sapiens, HEK293, 72 h
SEM cells [21] = experiment: Effect on cell cycle in human SEM cells assessed as accumulation at G0/G1 phase at 8.5 uM after 24 hrs by propidium iodide staining based flow cytometry analysis (reference value: 45.75%); type: functional
[22] = target: T1, c-Jun N-terminal kinase, JNK (Homo sapiens); experiment: Induction of JNK phosphorylation in human SEM cells at 8 uM after 3 to 12 hrs by immunoblot analysis; type: cell-based; in short: as §1
NALM-6 [23] = experiment: Induction of apoptosis in human NALM6 cells assessed as activated caspase7 level at 4.5 uM after 6 and 12 hrs by immunoblot analysis; type: functional, cell-based; in short: as §3

C=C[C@@](C)(/C=C/c1ccc(O)c(/C=C/C(=O)c2ccccc2)c1)CCC=C(C)C
EC50 (Jurkat): > 49 µM | Activity [1]: inactive | Activity (SEM cells [2]): 0.9% | Activity (SEM cells [3]): Active | Activity (NALM-6 [4]): 2.5% | Activity (SEM cells [5]): 55.75% | EC50 [6]: 4.47 µM | Activity (SEM cells [7]): Active | Activity (SEM cells [8]): inactive | viability at 8 µM (SEM cells [9]): 6.9% | Activity (NALM-6 [10]): 81.2% | Activity (NALM-6 [11]): inactive | Activity (SEM cells [12]): 0% | EC50 (HepG2): > 52.1 µM | Activity (SEM cells [13]): 8% | Activity (NALM-6 [14]): Active | EC50 (Raji): > 26 µM | Activity (NALM-6 [15]): Active | EC50 [16]: 8 µM | EC50 (BJ): > 20 µM | Activity (NALM-6 [17]): 0.1% | Activity (SEM cells [18]): 81.1% | Activity (SEM cells [19]): Active | Activity (SEM cells [20]): Active | EC50 (HEK293): > 7.41 µM | Activity (SEM cells [21]): 36.25% | Activity [22]: Active | Activity (NALM-6 [23]): Active
